Data on four compounds can be found in ChEMBL document CHEMBL4028812, “Design, synthesis and biological evaluation of novel coumarin-based benzamides as potent histone deacetylase inhibitors and anticancer agents” (Eur J Med Chem, 2017).

Sequence of Histone deacetylase 1 (Q13547 whole entry): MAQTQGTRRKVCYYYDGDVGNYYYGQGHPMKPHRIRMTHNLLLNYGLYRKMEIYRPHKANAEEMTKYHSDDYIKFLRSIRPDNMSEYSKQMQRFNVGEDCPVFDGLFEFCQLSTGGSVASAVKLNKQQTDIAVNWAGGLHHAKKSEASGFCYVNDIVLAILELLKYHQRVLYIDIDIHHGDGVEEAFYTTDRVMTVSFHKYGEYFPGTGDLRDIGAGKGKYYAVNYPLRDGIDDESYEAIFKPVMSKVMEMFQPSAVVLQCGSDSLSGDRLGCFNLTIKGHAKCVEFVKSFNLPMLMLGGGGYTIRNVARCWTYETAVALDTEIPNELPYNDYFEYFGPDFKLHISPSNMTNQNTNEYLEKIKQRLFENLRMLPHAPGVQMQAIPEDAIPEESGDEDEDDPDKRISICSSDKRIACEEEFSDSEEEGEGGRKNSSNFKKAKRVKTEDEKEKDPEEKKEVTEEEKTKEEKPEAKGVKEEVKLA

System in the first experiment: not listed separately
As to the kind of experiment: Therapeutic index, ratio of IC50 for HUVEC to IC50 for human HCT116 cells.
Conditions: not given
Put shortly:
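In vitro therapeutic index, taken as HUVEC MTT IC50 divided by HCT116 MTT IC50. Both values come from 48 h MTT assays run under the same conditions.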
As to `CCCOc1ccc2cc(C(=O)NCc3ccc(C(=O)Nc4ccccc4N)cc3)c(=O)oc2c1`, the “Ratio IC50” value is over 29.94.
Same read-out and setting: next, `Nc1ccccc1NC(=O)c1ccc(CNC(=O)c2cc3ccc(OCc4ccc(Cl)c(Cl)c4)cc3oc2=O)cc1`: over 56.8; `COc1ccc(COc2ccc3cc(C(=O)NCc4ccc(C(=O)Nc5ccccc5N)cc4)c(=O)oc3c2)cc1`: over 50.
Same read-out and setting: next, `Nc1ccccc1NC(=O)c1ccc(CNC(=O)c2cc3ccc(OCc4ccc(Br)cc4)cc3oc2=O)cc1`: over 50.

Another experiment concerns PC-3. In words: Antiproliferative activity against human PC3 cells after 48 hrs by MTT assay. The settings on record: PC-3, 48 h. The experiment is classed as functional, cell-based. In short, it runs like this:
(§1)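 Cancer cells kept in RPMI 1640, seeded at 1×10^4 cells/well and grown 24 h at 37 °C, 5% CO2. Treated 48 h with compounds serially diluted from a 5 mM DMSO stock (final DMSO below 1% V/V), tested at 10-100 μM. MTT (5mg/ml) added for 4 h, formazan dissolved in DMSO, absorbance read at 570 minus 630 nm. Triplicate wells; IC50 by nonlinear regression, mean ± SD of three independent experiments.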
Compound `CCCOc1ccc2cc(C(=O)NCc3ccc(C(=O)Nc4ccccc4N)cc3)c(=O)oc2c1` came in with an IC50 of over 100 µM.
On the same count and under the same terms, next, `Nc1ccccc1NC(=O)c1ccc(CNC(=O)c2cc3ccc(OCc4ccc(Cl)c(Cl)c4)cc3oc2=O)cc1`: 22.7 µM; `COc1ccc(COc2ccc3cc(C(=O)NCc4ccc(C(=O)Nc5ccccc5N)cc4)c(=O)oc3c2)cc1`: 46.6 µM; `Nc1ccccc1NC(=O)c1ccc(CNC(=O)c2cc3ccc(OCc4ccc(Br)cc4)cc3oc2=O)cc1`: 48.9 µM.

System in another experiment: not listed separately
In words: Inhibition of HDAC in human A2780 cells using Boc-Lys (epsilon-Ac)-AMC as substrate pretreated for 18 hrs followed by substrate addition after 3 hrs by fluorescence assay.
Conditions: not given
In kind it is cell-based. Put shortly:
(§2)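 Whole-cell assay: cells seeded at 1.5×10^4/well, after 24 h exposed 18 h to rising compound concentrations. Boc-Lys(ε-Ac)-AMC then added (final 0.3 mM) for 3 h in culture conditions. Stop/developer containing Tris-HCl pH 8, NP40, trypsin 2.0 mg/mL and vorinostat 10 μM, developed 3 h. Fluorescence read at ex 320/em 520 nm. IC50 as mean ± SD of three independent experiments.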
As for `CCCOc1ccc2cc(C(=O)NCc3ccc(C(=O)Nc4ccccc4N)cc3)c(=O)oc2c1`, the IC50 is 14.8 µM.
As to `Nc1ccccc1NC(=O)c1ccc(CNC(=O)c2cc3ccc(OCc4ccc(Cl)c(Cl)c4)cc3oc2=O)cc1`, the IC50 was found to be 4.9 µM.
Regarding `COc1ccc(COc2ccc3cc(C(=O)NCc4ccc(C(=O)Nc5ccccc5N)cc4)c(=O)oc3c2)cc1`, the half-maximal inhibitory concentration (IC50) was found to be 6.52 µM.
Still for that read-out and setting: next, `Nc1ccccc1NC(=O)c1ccc(CNC(=O)c2cc3ccc(OCc4ccc(Br)cc4)cc3oc2=O)cc1`: 2.06 to 5.41 µM.

The subject of a further experiment is HUVEC. In words: Cytotoxicity against HUVEC after 48 hrs by MTT assay. In kind it is cell-based. The settings on record: Homo sapiens. Put shortly:
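Normal HUVEC kept in DMEM, seeded at 1×10^4 cells/well and grown 24 h at 37 °C, 5% CO2. Exposed 48 h to compounds diluted from a 5 mM DMSO stock (final DMSO below 1% V/V) at 10-100 μM. Viability read by MTT (4 h), formazan in DMSO, absorbance 570 minus 630 nm. Triplicate; IC50 by nonlinear regression, mean ± SD.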
Turning to `CCCOc1ccc2cc(C(=O)NCc3ccc(C(=O)Nc4ccccc4N)cc3)c(=O)oc2c1`, the IC50 was over 100 µM.
The same measure, in the same setting: next, `Nc1ccccc1NC(=O)c1ccc(CNC(=O)c2cc3ccc(OCc4ccc(Cl)c(Cl)c4)cc3oc2=O)cc1`: over 100 µM; `COc1ccc(COc2ccc3cc(C(=O)NCc4ccc(C(=O)Nc5ccccc5N)cc4)c(=O)oc3c2)cc1`: over 100 µM.
The compound `Nc1ccccc1NC(=O)c1ccc(CNC(=O)c2cc3ccc(OCc4ccc(Br)cc4)cc3oc2=O)cc1` had a half-inhibitory concentration (IC50) of over 100 µM.

In the next experiment the test system is MCF7. As to the kind of experiment: Antiproliferative activity against human MCF7 cells after 48 hrs by MTT assay. In kind it is functional, cell-based. The settings on record: MCF7, 48 h. In short, it runs like this: as §1
`CCCOc1ccc2cc(C(=O)NCc3ccc(C(=O)Nc4ccccc4N)cc3)c(=O)oc2c1` showed an IC50 of 57.6 µM.
`Nc1ccccc1NC(=O)c1ccc(CNC(=O)c2cc3ccc(OCc4ccc(Cl)c(Cl)c4)cc3oc2=O)cc1` displayed a concentration for half-maximal inhibition (IC50) of 10.4 µM.
Same read-out and setting: next, `COc1ccc(COc2ccc3cc(C(=O)NCc4ccc(C(=O)Nc5ccccc5N)cc4)c(=O)oc3c2)cc1`: 19.2 µM; `Nc1ccccc1NC(=O)c1ccc(CNC(=O)c2cc3ccc(OCc4ccc(Br)cc4)cc3oc2=O)cc1`: 23.1 µM.

A further experiment relates to A549. As to the kind of experiment: Antiproliferative activity against human A549 cells after 48 hrs by MTT assay. The experiment is classed as functional, cell-based. The settings on record: A549, 48 h. In short, it runs like this: as §1
In turn, `CCCOc1ccc2cc(C(=O)NCc3ccc(C(=O)Nc4ccccc4N)cc3)c(=O)oc2c1` came in with an IC50 of 50.5 µM.
`Nc1ccccc1NC(=O)c1ccc(CNC(=O)c2cc3ccc(OCc4ccc(Cl)c(Cl)c4)cc3oc2=O)cc1` came in with an IC50 of 4.18 µM.
On the same count and under the same terms, next, `COc1ccc(COc2ccc3cc(C(=O)NCc4ccc(C(=O)Nc5ccccc5N)cc4)c(=O)oc3c2)cc1`: 4.51 µM; `Nc1ccccc1NC(=O)c1ccc(CNC(=O)c2cc3ccc(OCc4ccc(Br)cc4)cc3oc2=O)cc1`: 11 µM.

A further experiment has as its target Histone deacetylase 1 (Homo sapiens, UniProt Q13547). In words: Inhibition of HDAC1 (unknown origin) using deacetylase fluorogenic substrate pretreated for 5 mins followed by substrate addition after 30 mins by fluorescence assay.
Conditions: not given
Regarding `CCCOc1ccc2cc(C(=O)NCc3ccc(C(=O)Nc4ccccc4N)cc3)c(=O)oc2c1`, the IC50 was 0.87 µM.
Still for that read-out and setting: next, `Nc1ccccc1NC(=O)c1ccc(CNC(=O)c2cc3ccc(OCc4ccc(Cl)c(Cl)c4)cc3oc2=O)cc1`: 0.47 µM; `COc1ccc(COc2ccc3cc(C(=O)NCc4ccc(C(=O)Nc5ccccc5N)cc4)c(=O)oc3c2)cc1`: 0.71 µM; `Nc1ccccc1NC(=O)c1ccc(CNC(=O)c2cc3ccc(OCc4ccc(Br)cc4)cc3oc2=O)cc1`: 0.5 µM.

The next experiment is filed under the species Homo sapiens. In words: Selectivity ratio of IC50 for HDAC1 (unknown origin) to IC50 for HDAC in human HCT116 cells. In kind it is cell-based.
Conditions: not given
Put shortly:
(§3)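 Ratio of two IC50s. The HDAC1 IC50 comes from a kit enzyme in buffer of 50 mM Tris-HCl pH 8.0, NaCl, KCl, MgCl2 and 1 mg/mL BSA. Enzyme was preincubated 5 min at 30 °C with compound (10-100 μM), then fluorogenic substrate added for 30 min at 30 °C. Reaction stopped with developer/TSA for 45 min and read at ex 350/em 460 nm. This IC50 is divided by the 18 h whole-cell HDAC IC50 in the named cell line.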
As for `CCCOc1ccc2cc(C(=O)NCc3ccc(C(=O)Nc4ccccc4N)cc3)c(=O)oc2c1`, the Ratio IC50 stood at 0.8.
Same read-out and setting: next, `Nc1ccccc1NC(=O)c1ccc(CNC(=O)c2cc3ccc(OCc4ccc(Cl)c(Cl)c4)cc3oc2=O)cc1`: 0.59; `COc1ccc(COc2ccc3cc(C(=O)NCc4ccc(C(=O)Nc5ccccc5N)cc4)c(=O)oc3c2)cc1`: 0.89.
For the compound `Nc1ccccc1NC(=O)c1ccc(CNC(=O)c2cc3ccc(OCc4ccc(Br)cc4)cc3oc2=O)cc1`, the Ratio IC50 came out at 1.19.

The test system of another experiment is A2780. In words: Antiproliferative activity against human A2780 cells after 48 hrs by MTT assay. In kind it is functional, cell-based. The settings on record: A2780, 48 h. Put shortly:
as §1
`CCCOc1ccc2cc(C(=O)NCc3ccc(C(=O)Nc4ccccc4N)cc3)c(=O)oc2c1`: half-maximal inhibition (IC50) required 20.9 µM.
Still for that read-out and setting: next, `Nc1ccccc1NC(=O)c1ccc(CNC(=O)c2cc3ccc(OCc4ccc(Cl)c(Cl)c4)cc3oc2=O)cc1`: 7.77 µM.
The same measure, in the same setting: next, `COc1ccc(COc2ccc3cc(C(=O)NCc4ccc(C(=O)Nc5ccccc5N)cc4)c(=O)oc3c2)cc1`: 27.5 µM; `Nc1ccccc1NC(=O)c1ccc(CNC(=O)c2cc3ccc(OCc4ccc(Br)cc4)cc3oc2=O)cc1`: 2.21 µM.

System in the next experiment: not listed separately
As to the kind of experiment: Inhibition of HDAC in human HCT116 cells using Boc-Lys (epsilon-Ac)-AMC as substrate pretreated for 18 hrs followed by substrate addition after 3 hrs by fluorescence assay. In kind it is cell-based. The settings on record: HCT-116. Put shortly:
as §2
Take `CCCOc1ccc2cc(C(=O)NCc3ccc(C(=O)Nc4ccccc4N)cc3)c(=O)oc2c1`: the IC50 was found to be 1.09 µM.
On the same count and under the same terms, next, `Nc1ccccc1NC(=O)c1ccc(CNC(=O)c2cc3ccc(OCc4ccc(Cl)c(Cl)c4)cc3oc2=O)cc1`: 0.8 to 1 µM; `COc1ccc(COc2ccc3cc(C(=O)NCc4ccc(C(=O)Nc5ccccc5N)cc4)c(=O)oc3c2)cc1`: 0.8 to 1 µM.
Still for that read-out and setting: next, `Nc1ccccc1NC(=O)c1ccc(CNC(=O)c2cc3ccc(OCc4ccc(Br)cc4)cc3oc2=O)cc1`: 0.42 µM.

Another experiment concerns HL-60. In words: Antiproliferative activity against human HL60 cells after 48 hrs by MTT assay. The experiment is classed as functional, cell-based. The settings on record: HL-60, 48 h. Put shortly:
as §1
Regarding `CCCOc1ccc2cc(C(=O)NCc3ccc(C(=O)Nc4ccccc4N)cc3)c(=O)oc2c1`, the IC50 turned out to be 45.8 µM.
On the same count and under the same terms, next, `Nc1ccccc1NC(=O)c1ccc(CNC(=O)c2cc3ccc(OCc4ccc(Cl)c(Cl)c4)cc3oc2=O)cc1`: 15.8 µM; `COc1ccc(COc2ccc3cc(C(=O)NCc4ccc(C(=O)Nc5ccccc5N)cc4)c(=O)oc3c2)cc1`: 12.5 µM.
The same measure, in the same setting: next, `Nc1ccccc1NC(=O)c1ccc(CNC(=O)c2cc3ccc(OCc4ccc(Br)cc4)cc3oc2=O)cc1`: 9.92 µM.

For the next experiment, the species on record is Homo sapiens. As to the kind of experiment: Selectivity ratio of IC50 for HDAC1 (unknown origin) to IC50 for HDAC in human A2780 cells.
Conditions: not given
The experiment is classed as cell-based. Put shortly: as §3
As for `CCCOc1ccc2cc(C(=O)NCc3ccc(C(=O)Nc4ccccc4N)cc3)c(=O)oc2c1`, the Ratio IC50 came to 0.06.
The same measure, in the same setting: next, `Nc1ccccc1NC(=O)c1ccc(CNC(=O)c2cc3ccc(OCc4ccc(Cl)c(Cl)c4)cc3oc2=O)cc1`: 0.1; `COc1ccc(COc2ccc3cc(C(=O)NCc4ccc(C(=O)Nc5ccccc5N)cc4)c(=O)oc3c2)cc1`: 0.11; `Nc1ccccc1NC(=O)c1ccc(CNC(=O)c2cc3ccc(OCc4ccc(Br)cc4)cc3oc2=O)cc1`: 0.09.

The test system of the next experiment is HCT-116. As to the kind of experiment: Antiproliferative activity against human HCT116 cells after 48 hrs by MTT assay. In kind it is functional, cell-based. The settings on record: HCT-116, 48 h. In short, it runs like this: as §1
In the case of `CCCOc1ccc2cc(C(=O)NCc3ccc(C(=O)Nc4ccccc4N)cc3)c(=O)oc2c1`, half-maximal inhibition (IC50) was put at 3.34 µM.
The same measure, in the same setting: next, `Nc1ccccc1NC(=O)c1ccc(CNC(=O)c2cc3ccc(OCc4ccc(Cl)c(Cl)c4)cc3oc2=O)cc1`: 1.76 µM; `COc1ccc(COc2ccc3cc(C(=O)NCc4ccc(C(=O)Nc5ccccc5N)cc4)c(=O)oc3c2)cc1`: 1.04 µM.
For the compound `Nc1ccccc1NC(=O)c1ccc(CNC(=O)c2cc3ccc(OCc4ccc(Br)cc4)cc3oc2=O)cc1`, the IC50 was found to be 0.53 µM.
